Article PMC7785655 (Toxicology, 2020)
Read-outs that look alike come from different tables or passages of the source.

Key:
[1] = test system: primary human hepatocytes; assay: Drug recovery from 2D cultures or LAMPS chip effluent; assay type: in vitro ADME; details: primary human hepatocytes; effect most pronounced for these drugs
Method in brief: (§1)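 Hepatocytes were seeded from thaw at 2.75×10^6 cells/mL into fibronectin/collagen I-coated chips or 96-well plates, then overlaid with THP-1, EA.hy926 and LX-2 cells. Drugs in 0.1% DMSO vehicle were added on day 0. Chips were perfused at 15 μL/hour, and 2D media were exchanged daily for up to 10 days. Drugs in effluent or medium were quantified by LC-MS/MS and expressed as % of starting concentration. Values are mean±SEM, n=3–9.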

[2] = as above; assay type: in vitro ADME, human; details: human; for recovery: primary human hepatocytes, 2D cultures or LAMPS chips
Method in brief: as §1

[3] = as above; assay type: in vitro ADME; details: human, iCell hepatocytes
Method in brief: as §1

[4] = test system: primary human hepatocytes; assay: Drug effects on viability and function; assay type: cell-based; details: both laboratories
[5] = test system: primary human hepatocytes; assay: Drug effects on viability and function in 2D monolayer cultures; assay type: cell-based; details: day 10; 2D cultures with primary hepatocytes; Tolcapone 88 μM, Trovafloxacin 150 μM, LPS 1 μg/mL
[6] = test system: primary human hepatocytes; details: cited from earlier work
[7] = 2D monolayer-cultured primary human hepatocytes
[8] = Tolcapone 88 μM, 5 days, vs No Treatment

**Q.** For `Cc1c(C)c2c(c(C)c1O)CCC(C)(COc1ccc(CC3SC(=O)NC3=O)cc1)O2` (centres unmarked) [Troglitazone], which “recovery in LAMPS chips compared with 2D monolayer cultures” value [1] is on record?
**A.** lower recovery than 2D monolayer cultures

**Q.** And the recovery at 28 µM [2, 7]?
**A.** > 10%

**Q.** What about the recovery at 1 day, 28 µM [2, 7] of the same compound?
**A.** < 1%

**Q.** What about the recovery [3] of the same compound?
**A.** 10 to 40%

**Q.** And the recovery ([3]; LAMPS chips and 2D monolayer)?
**A.** ~100%

**Q.** Which results are given for `N[C@@H]1[C@H]2CN(c3nc4c(cc3F)c(=O)c(C(=O)O)cn4-c3ccc(F)cc3F)C[C@@H]12` [Trovafloxacin]?
**A.** recovery [2]: ~100%; effect on LDH ([4]; Trovafloxacin 150 μM): significant effects; effect on albumin ([4]; Trovafloxacin 150 μM): significant effects; cell viability [5]: pronounced effects

**Q.** Which recovery [3] does the source give for `CN(CCOc1ccc(CC2SC(=O)NC2=O)cc1)c1ccccn1` (centres unmarked) [Rosiglitazone] here?
**A.** 10 to 40%

**Q.** What about the recovery ([3]; LAMPS chips and 2D monolayer) of the same compound?
**A.** ~100%

**Q.** Which “effect on LDH levels” value ([6]; Caffeine 600 μM, previous study in Laboratory 2, different donor hepatocytes, ref Vernetti et al. 2016) does the source give for `Cn1c(=O)c2c(ncn2C)n(C)c1=O` [Caffeine] here?
**A.** reduced

**Q.** And the effect on albumin [6]?
**A.** without significant effect

**Q.** And the effect on urea [6]?
**A.** without significant effect

**Q.** And the recovery [2]?
**A.** ~100%

**Q.** What does the source list for `Cc1ccc(C(=O)c2cc(O)c(O)c([N+](=O)[O-])c2)cc1` [Tolcapone]?
**A.** albumin production [4, 8]: statistically significant decrease; urea production [4, 8]: statistically significant decrease; recovery [3]: 10 to 40%; recovery ([3]; LAMPS chips and 2D monolayer): ~100%; cell viability [5]: pronounced effects

**Q.** With `CCc1ccc(CCOc2ccc(CC3SC(=O)NC3=O)cc2)nc1` (centres unmarked) [Pioglitazone] as the compound, how does the “recovery in LAMPS chips compared with 2D monolayer cultures” value [1] read?
**A.** lower recovery than 2D monolayer cultures

**Q.** What about the recovery [3] of the same compound?
**A.** 10 to 40%

**Q.** And the recovery ([3]; LAMPS chips and 2D monolayer)?
**A.** ~100%
